Assay results taken from ChEMBL document CHEMBL1140880, “Arylphthalazines as potent, and orally bioavailable inhibitors of VEGFR-2” (Bioorg Med Chem, 2009).
Converted amounts (≈) assume the structure as drawn. One block for each molecule: values may come before it.

Assays:
HUVEC = assay: Inhibition of VEGF-stimulated HUVEC cell proliferation treated before 2 hrs of VEGF challenge assessed after 3 days by [3H]thymidine incorporation assay; format: functional; conditions: Homo sapiens, read-out: ED50 (the source's name)
Method in brief: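 HUVEC seeded at 1 × 10^4 cells/well in EGM and allowed to adhere ≥4 h. Cells then quiesced 72 h in medium lacking EGF, VEGF and FGF with 1% FBS. Compound added for 2 h (0.1% DMSO), then stimulation with VEGF-165 (5 ng/well) for 3 days.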

[1] = AUC (0 to 24 hrs) in CD1 mouse at 30 mg/kg administered as 5% phosal solution; format: ADME, organism-based; parameters: time < 24 hr, dose 30 mg/kg; conditions: plasma
Method in brief: (§1)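 Female CD-1 mice (n = 3) given 30 mg/kg orally in 5% phosal solution (dihydrochloride salt; target ca. 3 mg/mL, dosed at 10 mL/kg).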

[2] = target: T1, Vascular endothelial growth factor receptor 2 (Homo sapiens, UniProt P35968); conditions: HEK293
Target sequence in this assay (P35968 whole entry, looked up): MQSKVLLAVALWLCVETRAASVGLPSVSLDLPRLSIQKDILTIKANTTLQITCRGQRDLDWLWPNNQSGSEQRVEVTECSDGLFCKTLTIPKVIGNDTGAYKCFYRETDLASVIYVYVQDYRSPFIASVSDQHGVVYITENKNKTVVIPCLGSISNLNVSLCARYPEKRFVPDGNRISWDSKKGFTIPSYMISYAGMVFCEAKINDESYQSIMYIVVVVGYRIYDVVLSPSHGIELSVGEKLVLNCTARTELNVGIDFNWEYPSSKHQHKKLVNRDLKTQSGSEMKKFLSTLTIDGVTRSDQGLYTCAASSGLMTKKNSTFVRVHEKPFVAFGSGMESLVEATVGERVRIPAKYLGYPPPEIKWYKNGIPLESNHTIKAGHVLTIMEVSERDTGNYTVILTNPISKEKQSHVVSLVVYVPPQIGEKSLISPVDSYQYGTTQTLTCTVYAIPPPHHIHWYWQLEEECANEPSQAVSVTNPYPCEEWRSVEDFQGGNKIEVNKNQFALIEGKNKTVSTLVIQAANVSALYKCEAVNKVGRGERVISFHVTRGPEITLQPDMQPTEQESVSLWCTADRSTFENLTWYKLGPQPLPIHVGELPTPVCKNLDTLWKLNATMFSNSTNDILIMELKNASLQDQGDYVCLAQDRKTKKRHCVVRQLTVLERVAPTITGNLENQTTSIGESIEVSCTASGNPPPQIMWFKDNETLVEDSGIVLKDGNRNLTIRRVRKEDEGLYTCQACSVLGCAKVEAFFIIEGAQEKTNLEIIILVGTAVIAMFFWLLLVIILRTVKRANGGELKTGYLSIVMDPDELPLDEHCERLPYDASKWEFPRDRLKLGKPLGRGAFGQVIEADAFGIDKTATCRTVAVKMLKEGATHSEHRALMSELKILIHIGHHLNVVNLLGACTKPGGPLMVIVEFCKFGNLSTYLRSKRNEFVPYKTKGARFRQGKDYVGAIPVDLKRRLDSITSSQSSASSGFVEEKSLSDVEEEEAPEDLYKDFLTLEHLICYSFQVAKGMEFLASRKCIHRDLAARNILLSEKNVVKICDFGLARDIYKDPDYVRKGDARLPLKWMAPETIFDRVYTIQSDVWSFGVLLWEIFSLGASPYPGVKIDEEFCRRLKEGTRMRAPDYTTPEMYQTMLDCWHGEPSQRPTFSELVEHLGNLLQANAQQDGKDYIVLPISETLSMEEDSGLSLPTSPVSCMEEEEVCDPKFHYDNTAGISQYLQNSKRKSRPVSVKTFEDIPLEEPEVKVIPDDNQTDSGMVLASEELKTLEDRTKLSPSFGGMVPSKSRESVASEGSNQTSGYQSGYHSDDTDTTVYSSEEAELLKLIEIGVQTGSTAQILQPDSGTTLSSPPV

Cytochrome P450 3A4 = Cytochrome P450 3A4 (Homo sapiens, UniProt P08684); assay: Inhibition of CYP3A4; format: ADME
[3] = target: Fibroblast growth factor receptor 1 (Homo sapiens) (UniProt P11362); assay: Inhibition of FGFR1 at 10 uM
[4] = target: Sodium-dependent dopamine transporter (Homo sapiens) (UniProt Q01959); assay: Inhibition of dopamine transporter at 10 uM
[5] = Drug level in po dosed CD1 mouse administered as 5% phosal solution after 4 hrs; format: ADME, organism-based; conditions: in vivo, read-out: Drug uptake
Method in brief: (§2)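 Preliminary exposure study in female CD-1 mice dosed by oral route; vehicles included 5% phosal solution. Plasma analysed for compound at 1-h and 4-h timepoints.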

[6] = Cmax in CD1 mouse at 30 mg/kg administered as 5% phosal solution after 24 hrs; format: ADME, organism-based; parameters: dose 30 mg/kg; conditions: in vivo; method in brief: as §1
[7] = Inhibition of adenosine receptor at 10 uM
[8] = target: Voltage-gated inwardly rectifying potassium channel KCNH2 (Homo sapiens, UniProt Q12809); assay: Inhibition of human ERG; conditions: read-out: ED50 (the source's name)
[9] = target: Histamine H2 receptor (Homo sapiens) (UniProt P25021); assay: Inhibition of histamine H2 receptor at 10 uM
[10] = target: Vascular endothelial growth factor receptor 3 (Homo sapiens) (UniProt P35916); assay: Inhibition of VEGFR3 at 10 uM
[11] = Drug level in po dosed CD1 mouse administered as 5% phosal solution after 1 hr; format: ADME, organism-based; conditions: in vivo, read-out: Drug uptake; method in brief: as §2
[12] = Solubility in deionized water; format: physicochemical
[13] = target: T1, Vascular endothelial growth factor receptor 2; assay: Inhibition of VEGFR2 by HTRF method
Target sequence in this assay (P35968 whole entry): as the sequence (P35968 whole entry, looked up) above

Sequence of Voltage-gated inwardly rectifying potassium channel KCNH2 (Q12809 whole entry): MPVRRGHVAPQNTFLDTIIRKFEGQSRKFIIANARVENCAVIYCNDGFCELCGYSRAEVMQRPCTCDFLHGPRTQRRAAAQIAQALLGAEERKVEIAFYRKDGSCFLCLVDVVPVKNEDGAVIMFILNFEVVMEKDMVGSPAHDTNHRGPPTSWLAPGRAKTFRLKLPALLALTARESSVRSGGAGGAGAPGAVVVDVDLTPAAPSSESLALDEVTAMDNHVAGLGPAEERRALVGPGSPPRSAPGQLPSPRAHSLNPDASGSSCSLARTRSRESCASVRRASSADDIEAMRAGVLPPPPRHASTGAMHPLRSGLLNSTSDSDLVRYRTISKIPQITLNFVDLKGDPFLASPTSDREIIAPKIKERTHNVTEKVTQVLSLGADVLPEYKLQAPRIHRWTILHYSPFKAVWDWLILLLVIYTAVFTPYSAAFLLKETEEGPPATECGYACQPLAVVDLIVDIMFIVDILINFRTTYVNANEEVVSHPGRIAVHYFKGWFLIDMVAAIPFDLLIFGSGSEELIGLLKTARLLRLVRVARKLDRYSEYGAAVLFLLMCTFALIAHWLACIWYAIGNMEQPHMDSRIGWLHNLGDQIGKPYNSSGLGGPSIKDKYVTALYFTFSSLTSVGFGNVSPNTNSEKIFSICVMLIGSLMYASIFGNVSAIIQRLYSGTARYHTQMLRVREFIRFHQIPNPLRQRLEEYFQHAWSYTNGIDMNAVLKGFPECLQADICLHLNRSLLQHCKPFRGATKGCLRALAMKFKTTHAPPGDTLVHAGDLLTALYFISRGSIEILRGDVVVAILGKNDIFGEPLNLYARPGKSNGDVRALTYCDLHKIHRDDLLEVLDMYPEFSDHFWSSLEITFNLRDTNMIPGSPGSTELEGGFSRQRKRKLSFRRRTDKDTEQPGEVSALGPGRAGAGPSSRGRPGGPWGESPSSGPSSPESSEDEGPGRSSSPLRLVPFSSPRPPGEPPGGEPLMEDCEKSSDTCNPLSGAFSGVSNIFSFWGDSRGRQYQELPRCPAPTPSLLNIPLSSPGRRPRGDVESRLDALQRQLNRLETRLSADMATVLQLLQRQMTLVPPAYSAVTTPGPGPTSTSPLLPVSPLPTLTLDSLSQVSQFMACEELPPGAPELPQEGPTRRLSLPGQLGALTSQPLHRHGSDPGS
Sequence of Cytochrome P450 3A4 (P08684 whole entry): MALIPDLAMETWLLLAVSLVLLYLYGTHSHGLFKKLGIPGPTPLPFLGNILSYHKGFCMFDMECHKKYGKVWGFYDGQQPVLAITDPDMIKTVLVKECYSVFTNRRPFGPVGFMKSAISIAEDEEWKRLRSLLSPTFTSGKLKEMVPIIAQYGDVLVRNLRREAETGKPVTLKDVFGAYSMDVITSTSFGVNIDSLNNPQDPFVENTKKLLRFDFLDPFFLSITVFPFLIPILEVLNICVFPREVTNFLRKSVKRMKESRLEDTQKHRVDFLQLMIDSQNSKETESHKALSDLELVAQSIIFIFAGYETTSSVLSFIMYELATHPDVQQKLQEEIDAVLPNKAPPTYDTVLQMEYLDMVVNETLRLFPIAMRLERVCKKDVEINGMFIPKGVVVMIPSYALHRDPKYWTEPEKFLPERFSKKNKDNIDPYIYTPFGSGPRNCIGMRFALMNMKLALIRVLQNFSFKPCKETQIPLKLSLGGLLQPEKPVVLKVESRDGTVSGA
Sequence of Sodium-dependent dopamine transporter (Homo sapiens) (Q01959 whole entry): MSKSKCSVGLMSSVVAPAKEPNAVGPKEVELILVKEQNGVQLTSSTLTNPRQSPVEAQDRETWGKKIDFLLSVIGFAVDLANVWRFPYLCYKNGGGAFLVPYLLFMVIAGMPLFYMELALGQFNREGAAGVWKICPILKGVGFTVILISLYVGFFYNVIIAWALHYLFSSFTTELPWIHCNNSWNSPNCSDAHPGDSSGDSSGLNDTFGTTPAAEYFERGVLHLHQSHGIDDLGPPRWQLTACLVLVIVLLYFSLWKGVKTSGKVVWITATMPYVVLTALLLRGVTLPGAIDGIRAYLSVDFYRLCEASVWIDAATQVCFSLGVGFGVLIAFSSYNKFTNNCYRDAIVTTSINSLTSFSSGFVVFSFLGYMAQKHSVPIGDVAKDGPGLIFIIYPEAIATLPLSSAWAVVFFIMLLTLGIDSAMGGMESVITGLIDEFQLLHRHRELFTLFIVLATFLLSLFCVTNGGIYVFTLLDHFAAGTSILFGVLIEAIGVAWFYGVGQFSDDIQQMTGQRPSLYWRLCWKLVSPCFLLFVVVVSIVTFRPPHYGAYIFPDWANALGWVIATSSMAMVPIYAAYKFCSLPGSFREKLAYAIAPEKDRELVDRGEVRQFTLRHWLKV
Sequence of Fibroblast growth factor receptor 1 (Homo sapiens) (P11362 22-822 limits assumed): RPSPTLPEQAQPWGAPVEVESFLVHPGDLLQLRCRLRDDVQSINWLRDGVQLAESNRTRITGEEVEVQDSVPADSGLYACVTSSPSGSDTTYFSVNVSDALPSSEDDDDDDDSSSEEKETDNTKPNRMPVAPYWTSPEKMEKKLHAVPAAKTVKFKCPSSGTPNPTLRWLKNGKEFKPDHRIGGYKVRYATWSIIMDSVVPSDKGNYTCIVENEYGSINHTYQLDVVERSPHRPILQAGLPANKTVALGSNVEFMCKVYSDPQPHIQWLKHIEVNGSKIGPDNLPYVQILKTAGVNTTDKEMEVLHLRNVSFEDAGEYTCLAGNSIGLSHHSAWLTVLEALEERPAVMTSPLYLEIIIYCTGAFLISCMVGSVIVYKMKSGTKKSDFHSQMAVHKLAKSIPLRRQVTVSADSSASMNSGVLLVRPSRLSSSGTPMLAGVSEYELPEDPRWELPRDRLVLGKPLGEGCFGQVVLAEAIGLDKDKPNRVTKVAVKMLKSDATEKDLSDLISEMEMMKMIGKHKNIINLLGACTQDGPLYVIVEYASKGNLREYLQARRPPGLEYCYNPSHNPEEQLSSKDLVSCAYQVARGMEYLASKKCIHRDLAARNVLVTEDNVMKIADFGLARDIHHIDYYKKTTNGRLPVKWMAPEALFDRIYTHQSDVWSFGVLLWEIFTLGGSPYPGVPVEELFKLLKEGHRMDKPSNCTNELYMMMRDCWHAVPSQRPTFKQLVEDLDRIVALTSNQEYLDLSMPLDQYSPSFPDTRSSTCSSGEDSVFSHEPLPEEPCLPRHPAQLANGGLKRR
Sequence of Histamine H2 receptor (Homo sapiens) (P25021 whole entry): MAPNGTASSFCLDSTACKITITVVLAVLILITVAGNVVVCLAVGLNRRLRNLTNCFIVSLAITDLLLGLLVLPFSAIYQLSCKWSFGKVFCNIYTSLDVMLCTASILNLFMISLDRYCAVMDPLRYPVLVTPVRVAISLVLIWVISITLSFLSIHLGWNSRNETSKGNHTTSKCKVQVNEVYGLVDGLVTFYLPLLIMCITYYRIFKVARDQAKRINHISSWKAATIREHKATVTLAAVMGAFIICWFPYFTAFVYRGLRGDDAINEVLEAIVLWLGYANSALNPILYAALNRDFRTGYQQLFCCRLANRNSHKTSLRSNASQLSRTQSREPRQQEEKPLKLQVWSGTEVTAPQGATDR

SMILES: COc1cc2/c(=N/c3ccc(Br)cc3F)nc[nH]c2cc1OCC1CCN(C)CC1 [VANDETANIB]
EC50 (HUVEC): 280 nM

AUC(0-t) at 24 h [1]: 891 µM·h
ED50 [2]: 10 nM
Activity (Cytochrome P450 3A4): Not Active
inhibition [3]: 38%
inhibition [4]: 77%
concentration at 4 h [5]: 18.8 µM
Cmax [6]: 25.9 µM
inhibition [7]: 65%
inhibition [9]: 54%
inhibition [10]: 33%
concentration at 1 h [11]: 22.7 µM
solubility [12]: 1000 µg/mL (≈ 2610 µM)
SMILES: Clc1ccc(Nc2nnc(-c3cccc4cnccc34)c3ccccc23)cc1
EC50 (HUVEC): 210 nM
IC50 [8]: 3000 nM

ED50 [2]: > 10000 nM
SMILES: COc1ccc(Nc2nnc(-c3ccc(C(N)=O)cc3)c3ccccc23)cc1

IC50 [13]: > 10000 nM
SMILES: NC(=O)c1ccc(-c2nnc(Nc3ccc(Oc4ccccc4)cc3)c3ccccc23)cc1

IC50 [13]: > 10000 nM
SMILES: CNS(=O)(=O)c1ccc(Nc2nnc(-c3ccc(C(N)=O)cc3)c3ccccc23)cc1

SMILES: COc1cc2c(Oc3ccc4[nH]c(C)cc4c3F)ncnc2cc1OCCCN1CCCC1 [CEDIRANIB]
EC50 (HUVEC): 12 nM

SMILES: CC(C)(C)c1ccc(Nc2nnc(-c3ccc(C(N)=O)cc3)c3ccccc23)cc1
EC50 (HUVEC): 250 nM
